Data from ChEMBL document CHEMBL4138044, “Withaferin A induces cell death and differentiation in multiple myeloma cancer stem cells” (Medchemcomm, 2017).
pIC50: −log10 of the molar value.

Tests used:
[1] = system: Multiple myeloma cancer stem cell; test: Antiproliferative activity against human multiple myeloma cancer stem cells after 72 hrs by MTT assay; assay type: functional, cell-based
How it was run: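 MM-CSCs plated at 5000 cells/well and allowed to adhere 24 h, then exposed to 0–10 μM WFA for 72 h. MTT added for 2 h. Growth taken as absorbance relative to vehicle-control wells ×100. IC50 fitted from at least five concentrations; mean of three independent experiments ± SEM.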

[2] = Antiproliferative activity against human […] cells after 72 hrs by XTT assay; assay type: functional, cell-based
How it was run: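 RPMI 8226 cells in RPMI 1640 with 10% FBS, plated at 15 000 cells/well and treated immediately with 0–10 μM WFA for 72 h. XTT added for 4 h. Growth as absorbance relative to vehicle control ×100. IC50 fitted from at least five concentrations; mean of three independent experiments ± SEM.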

- pIC50 [1]: < 4.00
SMILES: C[C@@H]1C[C@H]2[C@@H]3CCC4=CC(=O)C=C[C@]4(C)[C@@]3(F)[C@@H](O)C[C@]2(C)[C@@]1(O)C(=O)CO [DEXAMETHASONE]
- pIC50 [2]: 8.11
